# ChEMBL document CHEMBL2384924, “Antagonists for the orphan G-protein-coupled receptor GPR55 based on a coumarin scaffold” (J Med Chem, 2013)
# The source made the active and inactive calls. Unless noted, no cut-off for these calls is given here.
# Tests used:
# [1] = target: T1, G-protein coupled receptor 55 (Homo sapiens, UniProt Q9Y2T6); assay: Agonist activity at human GPR55 transfected in CHO cells after 90 mins by beta-arrestin translocation assay relative to LPI; assay type: cell-based
# Summary of the method: (§1)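 CHO cells stably expressing human GPR55 (β-galactosidase fragment complementation) were seeded at 20,000 cells/well in Opti-MEM with 2% FCS for 24 h at 37°C. Compound was diluted in PBS with 10% DMSO and 0.1% BSA, screened at 10 µM and incubated 90 min at 37°C. Galacton-Star/Emerald-II/lysis buffer (1:5:19) was added for 60 min at RT, then luminescence was read. Response is relative to 1 µM LPI (100%).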
# [2] = target: T1, G-protein coupled receptor 55; assay: Antagonist activity at human GPR55 expressed in HEK293 cells assessed as inhibition of LPI-induced beta-arrestin recruitment incubated 60 mins prior to LPI addition by beta-arrestin translocation assay; assay type: cell-based; parameters: scale not given: the % may be the effect or the level left
# [3] = target: Cannabinoid receptor 2 (Homo sapiens, UniProt P34972); assay: Agonist activity at human CB2 receptor expressed in CHOK1 cells assessed as […] of forskolin-stimulated cAMP level at 10 uM; assay type: functional, cell-based; settings: CHO-K1
# [4] = target: T1, G-protein coupled receptor 55; assay: Agonist activity at human GPR55 transfected in CHO cells at 10 uM after 90 mins by beta-arrestin translocation assay; assay type: cell-based; summary of the method: as §1
# [5] = target: T2, N-arachidonyl glycine receptor (Homo sapiens, UniProt Q14330); assay: Antagonist activity at human GPR18 transfected in CHO cells assessed as delta9-THC-induced beta-arrestin recruitment incubated 60 mins prior to delta9-THC addition by beta-arrestin translocation assay; assay type: cell-based
# T2 sequence (Q14330 whole entry): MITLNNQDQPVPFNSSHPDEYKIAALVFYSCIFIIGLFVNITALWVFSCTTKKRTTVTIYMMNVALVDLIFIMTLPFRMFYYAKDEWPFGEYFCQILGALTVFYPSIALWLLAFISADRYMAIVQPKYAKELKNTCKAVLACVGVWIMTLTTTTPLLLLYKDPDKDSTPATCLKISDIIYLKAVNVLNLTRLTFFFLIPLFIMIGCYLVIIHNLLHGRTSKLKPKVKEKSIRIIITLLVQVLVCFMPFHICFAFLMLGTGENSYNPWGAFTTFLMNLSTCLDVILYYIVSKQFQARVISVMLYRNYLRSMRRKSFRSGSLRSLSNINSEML
# Summary of the method: (§2)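 CHO cells stably expressing human GPR18 were seeded at 20,000 cells/well for 24 h at 37°C. Compound in PBS/10% DMSO/0.1% BSA was added 60 min before the GPR18 agonist 3 at 10 µM. The supplier's detection reagent was used, and luminescence was read after 60 min at RT. Screening was at 10 µM (% inhibition); IC50 from concentration-inhibition curves. Three independent experiments in duplicate.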
# [6] = target: T3, N-arachidonyl glycine receptor (Homo sapiens) (UniProt Q14330); assay: Antagonist activity at human GPR18 transfected in CHO cells assessed as delta9-THC-induced beta-arrestin recruitment at 10 uM incubated 60 mins prior to delta9-THC addition by beta-arrestin translocation assay; assay type: cell-based; parameters: scale not given: the % may be the effect or the level left; summary of the method: as §2
# T3 sequence (whole entry): T2 sequence (Q14330 whole entry)
# [7] = target: Cannabinoid receptor 1 (Homo sapiens, UniProt P21554); assay: Agonist activity at human CB1 receptor expressed in CHOK1 cells assessed as […] of forskolin-stimulated cAMP level at 10 uM; assay type: functional, cell-based; settings: CHO-K1
# [8] = target: T1, G-protein coupled receptor 55; assay: Antagonist activity at human GPR55 transfected in CHO cells assessed as inhibition of LPI-induced beta-arrestin recruitment incubated 60 mins prior to LPI addition by beta-arrestin translocation assay; assay type: cell-based
# Summary of the method: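 CHO cells stably expressing human GPR55 were seeded at 20,000 cells/well for 24 h at 37°C. Compound in PBS/10% DMSO/0.1% BSA was added 60 min before 1 µM LPI. Galacton-Star/Emerald-II/lysis buffer (pH 8) was applied for 60 min at RT, with luminescence read-out. Screening was at 10 µM (% inhibition). IC50 was measured where inhibition exceeded 60%. Three independent experiments in duplicate.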
# [9] = target: T1, G-protein coupled receptor 55; assay: Antagonist activity at human GPR55 transfected in CHO cells assessed as inhibition of LPI-induced beta-arrestin recruitment incubated 60 mins prior to LPI addition by Gaddum method; assay type: cell-based
# Summary of the method: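 In the human GPR55 CHO β-arrestin luminescence assay, full LPI concentration-response curves were run without and with 3-4 antagonist concentrations. Antagonist was preincubated 1 h, then incubated with agonist […]. KB was estimated by the Gaddum method. Three independent experiments in duplicate.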
# T1 sequence (Q9Y2T6 whole entry, the tested form may be a part): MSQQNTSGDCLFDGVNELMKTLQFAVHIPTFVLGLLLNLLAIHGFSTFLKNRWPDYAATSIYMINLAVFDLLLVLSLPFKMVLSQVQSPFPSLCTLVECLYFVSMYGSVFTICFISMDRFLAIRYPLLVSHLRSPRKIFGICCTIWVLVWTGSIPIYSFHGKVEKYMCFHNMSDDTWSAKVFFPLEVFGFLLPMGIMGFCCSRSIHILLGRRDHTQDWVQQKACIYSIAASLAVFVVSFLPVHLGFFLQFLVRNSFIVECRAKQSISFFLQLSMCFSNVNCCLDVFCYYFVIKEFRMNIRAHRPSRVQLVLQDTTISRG
# Chain of Cannabinoid receptor 2 (P34972 whole entry): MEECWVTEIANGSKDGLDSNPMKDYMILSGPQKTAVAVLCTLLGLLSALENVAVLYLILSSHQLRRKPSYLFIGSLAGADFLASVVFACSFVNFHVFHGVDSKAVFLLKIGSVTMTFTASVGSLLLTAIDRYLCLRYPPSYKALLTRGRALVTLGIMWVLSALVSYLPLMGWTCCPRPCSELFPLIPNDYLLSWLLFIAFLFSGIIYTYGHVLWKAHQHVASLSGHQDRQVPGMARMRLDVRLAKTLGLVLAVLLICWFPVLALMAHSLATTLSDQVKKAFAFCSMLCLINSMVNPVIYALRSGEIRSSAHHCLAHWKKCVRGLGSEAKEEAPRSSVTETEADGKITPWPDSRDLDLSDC
# Chain of Cannabinoid receptor 1 (P21554 whole entry): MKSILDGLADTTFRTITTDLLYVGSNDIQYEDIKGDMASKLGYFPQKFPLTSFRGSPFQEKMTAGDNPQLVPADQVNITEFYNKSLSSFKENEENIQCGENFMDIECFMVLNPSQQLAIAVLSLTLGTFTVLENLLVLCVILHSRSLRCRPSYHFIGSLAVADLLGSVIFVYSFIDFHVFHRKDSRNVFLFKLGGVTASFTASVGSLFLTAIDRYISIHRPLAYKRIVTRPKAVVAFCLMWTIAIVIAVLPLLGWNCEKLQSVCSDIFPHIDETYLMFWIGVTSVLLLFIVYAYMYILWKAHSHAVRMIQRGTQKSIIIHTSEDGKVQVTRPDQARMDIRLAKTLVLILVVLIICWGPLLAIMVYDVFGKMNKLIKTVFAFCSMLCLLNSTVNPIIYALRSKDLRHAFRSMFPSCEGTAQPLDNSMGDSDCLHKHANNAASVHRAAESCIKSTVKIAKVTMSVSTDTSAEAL
smiles,measurement,setting,value
CCCCC/C=C\C/C=C\C/C=C\C/C=C\CCCC(=O)O[C@H](CO)COP(=O)(O)O[C@@H]1[C@H](O)[C@H](O)[C@@H](O)[C@H](O)[C@H]1O,EC50,[1],1000 nM
C=C(C)[C@@H]1CCC(C)=C[C@H]1c1c(O)cc(CCC)cc1O,Activity,[2],56%
CCCCCc1cc(OC)c2cc(Cc3cccc(OC)c3)c(=O)oc2c1,Activity,[3],Active
same,Activity,[4],inactive
same,IC50,[5],> 10000 nM
same,Activity,[6],33%
same,Activity,[7],Active
same,IC50,[8],3230 nM
same,Kb,[8]; read-out: pA2 (converted),0.00794 nM
same,Kb,[9],16500 nM
CCCc1cc(O)c2c(c1)OC(C)(C)[C@@H]1CCC(C)=C[C@@H]21,Activity,[2],50%
CCCCCCCC(C)(C)c1cc(O)c2cc(Cc3ccccc3O)c(=O)oc2c1,Activity,[3],Active
same,Activity,[4],inactive
same,IC50,[5],12500 nM
same,IC50,[8],113 nM
same,inhibition,[8],Dose-dependent effect
same,Kb,[9],561 nM
